Each block holds one molecule with its values, some of them ahead of it.
Tests used:
TU-BcX-4IC M2 spheres = assay: Mammosphere formation and area quantification; format: cell-based, human; settings: 7 days treatment
Summary of the method: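 Cells were plated at 1,000/well in low-attachment plates in serum-free F12/DMEM with B-27 and left 24 h to form spheres. Spheres were then exposed to test compound or DMSO for one week, re-dosed every three days. Spheres were imaged at 40X or 100X, and length and width were measured to calculate area, which was compared with DMSO controls.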

MDA-MB-231 cells [1] = assay: Crystal violet staining, cells remaining / viability dose-response; format: cell-based, human
Summary of the method: (§1)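 Cells were plated at 5,000/well in 5% charcoal-stripped DMEM for 48 h, then exposed to test compound or DMSO vehicle for 72 h at 37 °C, 5% CO2. They were fixed with glutaraldehyde for 20 min and stained for 20 min with 0.1% crystal violet in 90% methanol. After overnight drying, cells were lysed in 33% acetic acid and read at 620 nm. Signal was normalized to DMSO and plotted as dose-response.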

BT549 cells = assay: Transwell migration assay; format: cell-based, human; settings: BT549, pretreated 1 μM 72 hours, 24 hours migration
Summary of the method: (§2)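 Cells were pretreated 72 h with test compound (1 μM) or DMSO, and viable cells were then seeded into transwell chambers for 24 h. Non-migrated cells were removed. Migrated cells were fixed, crystal violet-stained, imaged by brightfield and counted. Counts were normalized to DMSO per cell line; triplicate experiments.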

MINK = MINK (Homo sapiens, UniProt Q8N4C8); assay: Kinase inhibition assay; format: biochemical; settings: 1 μM
MINK, sequence (Q8N4C8 whole entry): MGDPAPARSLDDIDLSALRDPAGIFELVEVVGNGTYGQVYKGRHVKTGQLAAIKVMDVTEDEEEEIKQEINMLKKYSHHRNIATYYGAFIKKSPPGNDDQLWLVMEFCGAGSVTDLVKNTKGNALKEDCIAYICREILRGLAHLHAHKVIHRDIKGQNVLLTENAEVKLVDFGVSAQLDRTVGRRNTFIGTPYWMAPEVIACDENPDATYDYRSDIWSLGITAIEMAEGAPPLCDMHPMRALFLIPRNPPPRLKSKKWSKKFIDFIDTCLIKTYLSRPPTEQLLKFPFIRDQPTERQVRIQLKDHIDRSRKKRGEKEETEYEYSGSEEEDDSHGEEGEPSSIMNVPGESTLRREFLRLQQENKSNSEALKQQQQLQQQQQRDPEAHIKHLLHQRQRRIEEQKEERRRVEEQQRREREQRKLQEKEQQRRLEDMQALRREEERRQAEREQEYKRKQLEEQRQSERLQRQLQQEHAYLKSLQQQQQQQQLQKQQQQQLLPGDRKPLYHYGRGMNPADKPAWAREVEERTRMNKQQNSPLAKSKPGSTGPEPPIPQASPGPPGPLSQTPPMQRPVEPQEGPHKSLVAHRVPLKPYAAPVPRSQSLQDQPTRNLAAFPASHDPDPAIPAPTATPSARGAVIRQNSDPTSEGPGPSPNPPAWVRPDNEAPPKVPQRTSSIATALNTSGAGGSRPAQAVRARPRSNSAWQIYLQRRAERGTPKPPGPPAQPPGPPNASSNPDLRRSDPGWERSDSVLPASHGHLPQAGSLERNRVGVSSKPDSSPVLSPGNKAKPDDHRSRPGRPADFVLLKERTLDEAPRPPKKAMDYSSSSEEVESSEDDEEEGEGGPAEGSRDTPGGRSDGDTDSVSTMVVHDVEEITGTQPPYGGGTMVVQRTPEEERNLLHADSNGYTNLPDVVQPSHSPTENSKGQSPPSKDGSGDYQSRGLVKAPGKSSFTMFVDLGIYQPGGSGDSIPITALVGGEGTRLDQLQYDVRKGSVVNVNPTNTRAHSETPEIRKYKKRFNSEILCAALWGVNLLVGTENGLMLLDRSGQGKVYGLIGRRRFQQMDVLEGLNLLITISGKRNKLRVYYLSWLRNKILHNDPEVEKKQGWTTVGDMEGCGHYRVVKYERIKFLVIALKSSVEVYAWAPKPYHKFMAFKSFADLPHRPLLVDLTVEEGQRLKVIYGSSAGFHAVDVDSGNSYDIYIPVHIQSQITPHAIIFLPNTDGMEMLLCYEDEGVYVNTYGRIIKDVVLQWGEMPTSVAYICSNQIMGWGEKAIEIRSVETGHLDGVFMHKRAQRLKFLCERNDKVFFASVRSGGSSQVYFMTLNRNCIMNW

MDA-MB-231 M2 spheres = assay: Mammosphere formation and area quantification; format: cell-based, human; settings: MDA-MB-231, 7 days treatment
Summary of the method: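 MDA-MB-231 cells were seeded at 1,000/well in low-attachment wells in serum-free F12/DMEM plus B-27 and allowed 24 h to form spheres. Spheres were then treated with test compound or DMSO for one week, re-dosed every three days. Imaging was at 40X or 100X. Sphere length and width were measured, area was calculated, and values were compared with DMSO controls.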

HIPK4 = HIPK4 (Homo sapiens, UniProt Q8NE63); assay: Kinase inhibition assay; format: biochemical; settings: 1 μM
HIPK4, sequence (Q8NE63 whole entry): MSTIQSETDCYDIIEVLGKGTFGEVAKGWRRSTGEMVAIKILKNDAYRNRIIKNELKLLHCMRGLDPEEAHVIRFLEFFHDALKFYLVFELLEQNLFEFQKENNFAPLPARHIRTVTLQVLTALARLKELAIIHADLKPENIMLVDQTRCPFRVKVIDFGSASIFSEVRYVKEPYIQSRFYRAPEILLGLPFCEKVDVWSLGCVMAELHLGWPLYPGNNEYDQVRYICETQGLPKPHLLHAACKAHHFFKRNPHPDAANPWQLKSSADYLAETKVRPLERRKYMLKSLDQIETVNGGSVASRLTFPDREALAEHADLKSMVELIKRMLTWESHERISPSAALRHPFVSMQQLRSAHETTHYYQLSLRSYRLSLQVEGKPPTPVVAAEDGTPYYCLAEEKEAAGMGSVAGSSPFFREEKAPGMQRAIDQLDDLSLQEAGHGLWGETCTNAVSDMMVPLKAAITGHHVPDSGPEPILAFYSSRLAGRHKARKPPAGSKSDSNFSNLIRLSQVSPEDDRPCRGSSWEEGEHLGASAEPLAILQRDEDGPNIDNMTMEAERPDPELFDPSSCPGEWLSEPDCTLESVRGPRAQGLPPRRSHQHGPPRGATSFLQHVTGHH

BT-549 cells [2] = assay: qRT-PCR of epithelial and mesenchymal genes; format: cell-based, human; settings: BT-549, 1 μM, 72 hours
Summary of the method: (§3)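 Cells were treated 72 h with test compound (1 μM) or DMSO. Total RNA was column-isolated and checked for quantity and quality by absorbance (260, 280 nm). Then 2 μg total RNA was reverse-transcribed and gene expression measured by qRT-PCR.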

TU-BcX-4IC cells [3] = assay: Crystal violet staining, cells remaining / viability dose-response; format: cell-based, human; settings: 1 μM, 72 hours
MDA-MB-231 cells [4] = assay: Ki-67 immunofluorescence staining for proliferation; format: cell-based, human; settings: MDA-MB-231, 1 μM, 72 hours
LOK = LOK (Homo sapiens, UniProt O94804); assay: Kinase inhibition assay; format: biochemical; settings: 1 μM
LOK, sequence (O94804 whole entry): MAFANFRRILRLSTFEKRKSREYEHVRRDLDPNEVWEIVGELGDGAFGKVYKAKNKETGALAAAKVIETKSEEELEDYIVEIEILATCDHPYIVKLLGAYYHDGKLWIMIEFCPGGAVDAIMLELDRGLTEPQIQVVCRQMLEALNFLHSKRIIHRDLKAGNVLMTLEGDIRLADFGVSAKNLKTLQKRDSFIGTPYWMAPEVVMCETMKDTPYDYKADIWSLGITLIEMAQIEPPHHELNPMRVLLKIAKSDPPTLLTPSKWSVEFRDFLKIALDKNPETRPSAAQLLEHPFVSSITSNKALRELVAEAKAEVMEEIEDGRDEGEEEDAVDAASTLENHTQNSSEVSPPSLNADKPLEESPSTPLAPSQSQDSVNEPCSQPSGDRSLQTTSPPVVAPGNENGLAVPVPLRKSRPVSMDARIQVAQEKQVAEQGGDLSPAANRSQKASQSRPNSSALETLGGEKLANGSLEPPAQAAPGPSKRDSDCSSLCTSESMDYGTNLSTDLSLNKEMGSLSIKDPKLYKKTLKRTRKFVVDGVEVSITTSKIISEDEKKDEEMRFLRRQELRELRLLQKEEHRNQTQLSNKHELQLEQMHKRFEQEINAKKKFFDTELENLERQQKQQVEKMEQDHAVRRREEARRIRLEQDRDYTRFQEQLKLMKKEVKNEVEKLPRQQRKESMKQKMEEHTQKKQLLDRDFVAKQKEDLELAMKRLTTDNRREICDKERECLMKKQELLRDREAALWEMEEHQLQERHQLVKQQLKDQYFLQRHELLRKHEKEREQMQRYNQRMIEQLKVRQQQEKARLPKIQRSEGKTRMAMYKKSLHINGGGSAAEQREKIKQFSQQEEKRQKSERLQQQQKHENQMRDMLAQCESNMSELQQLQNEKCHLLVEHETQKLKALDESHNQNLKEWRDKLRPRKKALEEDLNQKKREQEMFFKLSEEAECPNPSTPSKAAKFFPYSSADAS

MST2 = MST2 (Homo sapiens, UniProt Q13188); assay: Kinase inhibition assay; format: biochemical; settings: 1 μM
MST2, sequence (Q13188 whole entry): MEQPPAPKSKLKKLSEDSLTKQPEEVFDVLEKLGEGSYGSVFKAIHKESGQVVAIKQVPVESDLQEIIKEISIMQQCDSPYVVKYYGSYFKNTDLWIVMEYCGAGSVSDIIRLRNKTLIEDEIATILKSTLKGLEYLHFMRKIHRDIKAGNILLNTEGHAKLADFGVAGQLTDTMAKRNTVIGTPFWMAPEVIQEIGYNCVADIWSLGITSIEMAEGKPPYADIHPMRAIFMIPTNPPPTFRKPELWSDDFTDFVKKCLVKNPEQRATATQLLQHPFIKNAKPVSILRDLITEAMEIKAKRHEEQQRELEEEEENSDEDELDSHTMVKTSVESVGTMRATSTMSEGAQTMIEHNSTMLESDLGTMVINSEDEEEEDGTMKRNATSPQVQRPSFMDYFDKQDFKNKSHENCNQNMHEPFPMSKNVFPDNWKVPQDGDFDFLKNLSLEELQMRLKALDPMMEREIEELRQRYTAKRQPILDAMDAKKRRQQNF

TU-BcX-4IC cells [5] = assay: Transwell migration assay; format: cell-based, human; settings: pretreated 1 μM 72 hours, 24 hours migration
Summary of the method: as §2

MDA-MB-231 cells [6] = assay: qRT-PCR of epithelial and mesenchymal genes; format: cell-based, human; settings: MDA-MB-231, 1 μM, 72 hours
Summary of the method: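 MDA-MB-231 cells in 5% charcoal-stripped DMEM were pre-exposed for 72 h to test compound (1 μM) or DMSO. RNA was then isolated and gene expression measured by quantitative real-time PCR.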

BT-549 cells [7] = assay: Crystal violet staining, cells remaining / viability dose-response; format: cell-based, human
Summary of the method: as §1

NEK2 = biological target: T1, NEK2 (Homo sapiens, UniProt P51955); assay: Kinase inhibition assay; format: biochemical; settings: 1 μM
T1 sequence (P51955 1-445): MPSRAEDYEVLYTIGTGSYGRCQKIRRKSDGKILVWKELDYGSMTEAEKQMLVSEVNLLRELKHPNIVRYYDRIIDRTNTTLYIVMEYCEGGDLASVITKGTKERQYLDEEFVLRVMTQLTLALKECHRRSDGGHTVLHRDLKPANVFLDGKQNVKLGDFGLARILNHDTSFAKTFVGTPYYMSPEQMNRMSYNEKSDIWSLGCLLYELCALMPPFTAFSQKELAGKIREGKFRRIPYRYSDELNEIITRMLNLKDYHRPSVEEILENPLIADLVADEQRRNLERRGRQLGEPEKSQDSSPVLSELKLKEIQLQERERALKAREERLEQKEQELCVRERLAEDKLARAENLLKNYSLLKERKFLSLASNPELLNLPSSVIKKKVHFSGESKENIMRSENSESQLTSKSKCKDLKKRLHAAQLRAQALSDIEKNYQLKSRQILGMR

TU-BcX-4IC cells [8] = assay: qRT-PCR of epithelial and mesenchymal genes; format: cell-based, human; settings: 1 μM, 72 hours
Summary of the method: as §3

TU-BcX-4IC explants = assay: Western blot of treated PDX tumor explants; format: cell-based, human; settings: 24 hours
TU-BcX-49S cells = assay: qRT-PCR of epithelial and mesenchymal genes; format: cell-based, human

- IC50 (MDA-MB-231 cells [1]; Homo sapiens, MDA-MB-231, 72 h, read-out: IC-50, number of cells remaining): 50 µM
- Binding activity against MINK (MINK): significant binding activity
- Binding activity against HIPK4 (HIPK4): significant binding activity
- Binding activity to LOK (LOK): 99.1%
- Binding activity against MST2 (MST2): significant binding activity
- IC50 (BT-549 cells [7]; Homo sapiens, BT-549, 72 h, read-out: IC-50, number of cells remaining): 7.5 µM
- Binding activity against NEK2 (NEK2): significant binding activity
- Binding activity to NEK2 (NEK2): 97.1%
SMILES: COc1cc2ncn(-c3cc(OCc4sccc4Cl)c(C(N)=O)s3)c2cc1OC [GSK448459A]
- Mammosphere formation (sphere area) (TU-BcX-4IC M2 spheres): significantly suppressed mammosphere formation
- Number of cells remaining compared to DMSO controls (MDA-MB-231 cells [1]; MDA-MB-231, 1 μM, 72 hours): increased number of cells remaining
- Transwell cell migration (BT549 cells): most suppressive effects on cell migration
- Sphere area (MDA-MB-231 M2 spheres): significantly increased sphere area
- CDH1 mRNA expression (BT-549 cells [2]): significantly reduced CDH1 mRNA expression
- MMP9 mRNA expression (BT-549 cells [2]): Neither GSK346294A nor GSK448459A affected MMP9 expression
- SNAI1 mRNA expression (BT-549 cells [2]): increased SNAI1 expression in BT-549 cells significantly
- cFOS mRNA expression (BT-549 cells [2]): suppressive effects in all three TNBC cell lines, although not significantly
- Number of cells remaining compared to DMSO controls (TU-BcX-4IC cells [3]): increased number of cells remaining
- Ki-67 positive cells (cell proliferation) (MDA-MB-231 cells [4]): decreased Ki-67 positive cells
- Transwell cell migration (TU-BcX-4IC cells [5]): most suppressive effects on cell migration
- MMP9 mRNA expression (MDA-MB-231 cells [6]): significantly downregulated MMP9 expression
- SNAI1 mRNA expression (MDA-MB-231 cells [6]): significantly decreased SNAI1 expression
- ZEB1 mRNA expression (MDA-MB-231 cells [6]): significantly increased ZEB1 expression
- cFOS mRNA expression (MDA-MB-231 cells [6]): suppressive effects in all three TNBC cell lines, although not significantly
- Number of cells remaining compared to DMSO controls (BT-549 cells [7]; BT-549, 1 μM, 72 hours): increased number of cells remaining
- MMP9 mRNA expression (TU-BcX-4IC cells [8]): Neither GSK346294A nor GSK448459A affected MMP9 expression
- ZEB1 mRNA expression (TU-BcX-4IC cells [8]): suppressed ZEB1 expression in TU-BcX-4IC cells albeit not significantly
- cFOS mRNA expression (TU-BcX-4IC cells [8]): suppressive effects in all three TNBC cell lines, although not significantly
- MMP9 protein expression (TU-BcX-4IC explants): did not suppress MMP9 and ZEB1 protein expressions
- ZEB1 protein expression (TU-BcX-4IC explants): did not suppress MMP9 and ZEB1 protein expressions
- cFOS mRNA expression (TU-BcX-49S cells): Neither GSK346294A nor GSK448459A suppressed cFOS mRNA expression

SMILES: CC[C@@H]1C(=O)N(C)c2cnc(Nc3ccc(C(=O)NC4CCN(C)CC4)cc3OC)nc2N1C1CCCC1 [BI2536]
- Ki-67 positive cells (cell proliferation) (MDA-MB-231 cells [4]): significantly reduced the number of Ki-67 positive cells

SMILES: CC[C@@H]1C(=O)N(C)c2cnc(Nc3ccc(C(=O)N[C@H]4CC[C@H](N5CCN(CC6CC6)CC5)CC4)cc3OC)nc2N1C(C)C [BI6727]
- MMP9 protein expression (TU-BcX-4IC explants): suppressed the mesenchymal markers ZEB1 and MMP9 expression
- ZEB1 protein expression (TU-BcX-4IC explants): suppressed the mesenchymal markers ZEB1 and MMP9 expression
